ChEMBL document CHEMBL2176997, “Salicylanilide inhibitors of Toxoplasma gondii” (J Med Chem, 2012)
Values after ≈ are worked out from the molar mass of the structure shown. Active and inactive are the calls of the source. No cut-off for these calls is given here.

What was measured:
Toxoplasma gondii [1] = assay: Antiapicomplexan activity against Toxoplasma gondii RH tachyzoites infected in HFF cells assessed as [3H]-uracil incorporation after 24 hrs by scintillation luminescence counter; assay type: functional
Outline: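 Confluent HFF monolayers in IMDM-C (10% FBS) infected with 3,500 needle-released tachyzoites per well. Compounds from 10 mM DMSO stocks, diluted in medium (final DMSO ≤0.1%), were added 1 h after infection, with 0.1% DMSO as vehicle control. [3H]-uracil (25 µL of 0.1 mCi/mL) was added 24 h before harvest onto glass-fibre filters and counted by scintillation. Cultures were kept at 33°C or 37°C, 5% CO2.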

Toxoplasma gondii [2] = assay: Parasitocidal activity against Toxoplasma gondii RH tachyzoites expressing yellow fluorescent protein infected in HFF cells at 1 uM administered for 10 days followed by compound wash out measured after 11 to 25 days; assay type: functional, organism-based
Outline: (§1)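 RH-YFP tachyzoites in HFF cells given compound at 1 μM under one of four regimens: 4 days then removal; 10 days then removal; refreshed at day 4 and removed at day 10; or maintained throughout. Parasite growth was followed as YFP fluorescence over time.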

Toxoplasma gondii [3] = assay: Parasitocidal activity against Toxoplasma gondii RH tachyzoites expressing yellow fluorescent protein infected in HFF cells at 1 uM administered for 4 days followed by compound refreshment on day 4 and compound wash out on day 10 measured after 11 to 25 days; assay type: functional, organism-based; outline: as §1
HFF = assay: Cytotoxicity against HFF cells assessed as survival by WST1 assay; assay type: cell-based; details: human
Outline: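 Confluent HFF cells were treated with compounds at the concentrations used in the challenge assays. On the final day WST-1 reagent was added, followed by 1 h incubation in the dark at 37°C and absorbance reading at 420 nm.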

Plasmodium falciparum [4] = assay: Antiapicomplexan activity against chloroquine-sensitive Plasmodium falciparum D6 assessed as growth inhibition after 72 hrs by MSF assay; assay type: functional, organism-based; details: D6, 72 h
Outline: (§2)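 P. falciparum D6 or TM91-C235, late-ring/early-trophozoite stage, cultured at 0.3% parasitemia and 2% hematocrit on predosed plates. Twelve two-fold dilutions spanned 0.5–10000 ng/ml final, in quadruplicate, with chloroquine control. Incubation 72 h at 37°C under 5% CO2/5% O2/90% N2. Lysis buffer with SYBR Green I (10x final) was added, then 24 h dark at room temperature. IC50 from fluorescence by sigmoidal variable-slope regression.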

Plasmodium falciparum [5] = assay: Antiapicomplexan activity against chloroquine-resistant Plasmodium falciparum TM91-C235 assessed as growth inhibition after 72 hrs by MSF assay; assay type: functional, organism-based; details: TM91-C235, 72 h; outline: as §2
Toxoplasma gondii [6] = assay: Antiapicomplexan activity against Toxoplasma gondii THdhxgTRP tachyzoites harboring insertional mutation assessed as growth inhibition after 6 weeks; assay type: functional, organism-based
Toxoplasma gondii [7] = assay: Parasitocidal activity against Toxoplasma gondii RH tachyzoites expressing yellow fluorescent protein infected in HFF cells assessed as parasite growth inhibition at 1 uM administered for 25 days followed by compound wash out; assay type: functional, organism-based; outline: as §1
Toxoplasma gondii [8] = assay: Parasitocidal activity against Toxoplasma gondii RH tachyzoites expressing yellow fluorescent protein infected in HFF cells at 1 uM administered for 4 days followed by compound wash out measured after 11 to 25 days; assay type: functional, organism-based; outline: as §1
Toxoplasma gondii [9] = assay: Antiapicomplexan activity against Toxoplasma gondii RH tachyzoites expressing yellow fluorescent protein infected in HFF cells after 72 hrs by fluorescence assay; assay type: functional, organism-based
Outline: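 Confluent HFF monolayers in IMDM-C (10% FBS) infected with 3,500 RH-YFP tachyzoites per well. Compounds were added 1 h later from 10 mM DMSO stocks, final DMSO ≤0.1%. Pyrimethamine/sulfadiazine and 0.1% DMSO served as controls. After 72 h YFP fluorescence was read (ex 514, em 540 nm, bottom optics), giving MIC50/MIC90 ranges. Plates held at 33°C or 37°C, 5% CO2.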

Toxoplasma gondii [10] = assay: Antiapicomplexan activity against Toxoplasma gondii ME49 oocysts infected in HLA B07 transgenic mouse assessed as increase in survival at 25 to 100 mg/kg, po; assay type: functional, organism-based
Outline: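 Female B7 mice (~25 g), 5 per group, given 100 ME49 or TgGoatUS4 oocysts by oral gavage, plus 100 mg/kg (2.5 mg/mL) or 25 mg/kg ([…]) of test compound as 1.0 mL oral-gavage suspension. Vehicle DMSO 1.0%/PEG 400 5.0%/0.5% CMC 94.0%. Infected untreated and drug-only groups included. Mice observed daily and day of death recorded. Impression smears examined for tachyzoites.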

Mus musculus = assay: Toxicity in HLA B07 transgenic mouse assessed as survival at 25 to 100 mg/kg, po administered for 9 days measured after day 10; assay type: organism-based; design: dose 25-100 mg/kg, route oral; details: in vivo, 216 h

How did the MIC50 (Toxoplasma gondii [1]) turn out when `O=C(Nc1cccc(Br)c1)c1cc(Cl)ccc1O` was run?
Its MIC50 is 0.5 µM (≈ 0.163 µg/mL).

And the MIC90 (Toxoplasma gondii [1])?
The MIC90 was 0.75 µM (≈ 0.245 µg/mL).

With `O=C(Nc1ccc(Cl)cc1F)c1cc(Cl)ccc1O` as the compound, how does the MIC50 (Toxoplasma gondii [1]) read?
The MIC50 was greater than 1 µM.

And the MIC90 (Toxoplasma gondii [1])?
Its MIC90 is 0.5 µM (≈ 0.15 µg/mL).

For `CC(C)Oc1cccc(NC(=O)c2cc(Cl)ccc2O)c1`, which MIC50 (Toxoplasma gondii [1]) is on record?
Its MIC50 is greater than 1 µM.

And the MIC90 (Toxoplasma gondii [1])?
The MIC90 was greater than 1 µM.

Which MIC50 (Toxoplasma gondii [1]) does the source give for `Cc1ccc(O)c(C(=O)Nc2ccc([N+](=O)[O-])cc2Cl)c1` here?
The MIC50 was 0.25 µM (≈ 0.0767 µg/mL).

And the MIC90 (Toxoplasma gondii [1])?
The MIC90 was 0.25 µM (≈ 0.0767 µg/mL).

What does the source list for `O=C(Nc1cccc(OC(C(F)(F)F)C(F)(F)F)c1)c1cc(Cl)ccc1O`?
MIC50 (Toxoplasma gondii [1]): > 1 µM; MIC90 (Toxoplasma gondii [1]): > 1 µM

With `O=C(Oc1ccc(Cl)cc1C(=O)Nc1ccc([N+](=O)[O-])cc1Cl)c1ccccc1` as the compound, how does the Activity (Toxoplasma gondii [2]) read?
The Activity was “Active”.

What about the Activity (Toxoplasma gondii [3]) of the same compound?
Its Activity is “Active”.

And the Activity (HFF)?
Its Activity is greater than 1000 nM.

What about the IC50 (Plasmodium falciparum [4]) of the same compound?
The IC50 was 0.77 µM.

What about the IC50 (Plasmodium falciparum [5]) of the same compound?
The IC50 was 0.69 µM.

And the “growth inhibition (GI)” value (Toxoplasma gondii [6])?
The value was “Active”.

What about the Activity (Toxoplasma gondii [7]) of the same compound?
Its Activity is “Active”.

And the MIC50 (Toxoplasma gondii [1])?
The MIC50 was 0.061 µM (≈ 0.0263 µg/mL).

What about the MIC90 (Toxoplasma gondii [1]) of the same compound?
The MIC90 was 0.125 µM (≈ 0.0539 µg/mL).

What about the Activity (Toxoplasma gondii [8]) of the same compound?
The Activity was “Active”.

What about the IC50 (Toxoplasma gondii [9]) of the same compound?
The IC50 was 0.061 µM.

And the IC90 (Toxoplasma gondii [9])?
The IC90 was 0.125 µM.

How did the MIC50 (Toxoplasma gondii [1]) turn out when `O=C(Nc1ccc([N+](=O)[O-])cc1Cl)c1cc(Cl)ccc1O` [NICLOSAMIDE] was run?
The MIC50 was 0.2 µM (≈ 0.0654 µg/mL).

And the MIC90 (Toxoplasma gondii [1])?
The MIC90 was 0.2 µM (≈ 0.0654 µg/mL).

With `CCc1cccc(NC(=O)c2cc(Cl)ccc2O)c1` as the compound, how does the MIC50 (Toxoplasma gondii [1]) read?
Its MIC50 is 0.25 µM (≈ 0.0689 µg/mL).

And the MIC90 (Toxoplasma gondii [1])?
Its MIC90 is 0.5 µM (≈ 0.138 µg/mL).

With `CN1CCN(C(=O)Oc2ccc(Cl)cc2C(=O)Nc2ccc([N+](=O)[O-])cc2Cl)CC1` as the compound, how does the MIC50 (Toxoplasma gondii [1]) read?
Its MIC50 is 0.5 µM (≈ 0.227 µg/mL).

What about the MIC90 (Toxoplasma gondii [1]) of the same compound?
Its MIC90 is 0.75 µM (≈ 0.34 µg/mL).

Which MIC50 (Toxoplasma gondii [1]) does the source give for `Cc1cc(C)cc(NC(=O)c2cc(Cl)ccc2O)c1` here?
Its MIC50 is greater than 1 µM.

And the MIC90 (Toxoplasma gondii [1])?
Its MIC90 is greater than 1 µM.

Which results are given for `COc1ccc(F)cc1C(=O)Nc1ccc([N+](=O)[O-])cc1F`?
MIC50 (Toxoplasma gondii [1]): > 1 µM; MIC90 (Toxoplasma gondii [1]): > 1 µM

Which results are given for `O=C(Nc1cccc(F)c1)c1cc(Cl)ccc1O`?
MIC50 (Toxoplasma gondii [1]): 0.5 µM (≈ 0.133 µg/mL); MIC90 (Toxoplasma gondii [1]): 0.75 µM (≈ 0.199 µg/mL)

For `O=C(Nc1cc(C(F)(F)F)cc(C(F)(F)F)c1)c1cc(Cl)ccc1O` [IMD-0354], which Activity (Toxoplasma gondii [2]) is on record?
Its Activity is “Active”.

And the Activity (Toxoplasma gondii [3])?
Its Activity is “Active”.

And the Activity (HFF)?
Its Activity is greater than 1000 nM.

And the IC50 (Plasmodium falciparum [4])?
Its IC50 is 1.4 µM.

And the IC50 (Plasmodium falciparum [5])?
Its IC50 is 1.3 µM.

And the “growth inhibition (GI)” value (Toxoplasma gondii [6])?
The value was “Active”.

What about the Activity (Toxoplasma gondii [7]) of the same compound?
The Activity was “Active”.

And the MIC50 (Toxoplasma gondii [1])?
The MIC50 was 0.016 µM (≈ 0.00614 µg/mL).

And the MIC90 (Toxoplasma gondii [1])?
The MIC90 was 0.125 µM (≈ 0.048 µg/mL).

And the Activity (Toxoplasma gondii [8])?
The Activity was “Active”.

And the IC50 (Toxoplasma gondii [9])?
Its IC50 is 0.016 µM.

What about the IC90 (Toxoplasma gondii [9]) of the same compound?
Its IC90 is 0.125 µM.

What does the source list for `COc1ccc(NC(=O)c2cc(Cl)ccc2O)cc1OC`?
MIC50 (Toxoplasma gondii [1]): > 1 µM; MIC90 (Toxoplasma gondii [1]): > 1 µM

How did the MIC50 (Toxoplasma gondii [1]) turn out when `COC(=O)[C@@H]1CCCN1C(=O)Oc1ccc(Cl)cc1C(=O)Nc1ccc([N+](=O)[O-])cc1Cl` was run?
Its MIC50 is greater than 1 µM.

What about the MIC90 (Toxoplasma gondii [1]) of the same compound?
Its MIC90 is greater than 1 µM.

How did the MIC50 (Toxoplasma gondii [1]) turn out when `O=C(Nc1cccc(Oc2ccccc2)c1)c1cc(Cl)ccc1O` was run?
The MIC50 was greater than 1 µM.

What about the MIC90 (Toxoplasma gondii [1]) of the same compound?
Its MIC90 is greater than 1 µM.

With `C#Cc1cc(NC(=O)c2cc(Cl)ccc2O)ccc1F` as the compound, how does the MIC50 (Toxoplasma gondii [1]) read?
Its MIC50 is greater than 1 µM.

What about the MIC90 (Toxoplasma gondii [1]) of the same compound?
The MIC90 was greater than 1 µM.

`C#Cc1cccc(NC(=O)c2cc(Cl)ccc2O)c1` was tested. Which MIC50 (Toxoplasma gondii [1]) did it give?
The MIC50 was greater than 1 µM.

And the MIC90 (Toxoplasma gondii [1])?
Its MIC90 is greater than 1 µM.

Which results are given for `O=C(Nc1cccc(Cl)c1)c1cc(I)cc(I)c1O`?
MIC50 (Toxoplasma gondii [1]): > 1 µM; MIC90 (Toxoplasma gondii [1]): > 1 µM

`CN(CC(=O)NN)C(=O)Oc1ccc(Cl)cc1C(=O)Nc1ccc([N+](=O)[O-])cc1Cl.Cl` was tested. Which Activity (Toxoplasma gondii [2]) did it give?
Its Activity is “Active”.

What about the Activity (Toxoplasma gondii [3]) of the same compound?
The Activity was “Active”.

And the Activity (HFF)?
The Activity was greater than 1000 nM.

What about the Activity (Toxoplasma gondii [10]) of the same compound?
The Activity was “Active”.

And the Activity (Mus musculus)?
Its Activity is “Non-toxic”.

And the IC50 (Plasmodium falciparum [5])?
The IC50 was 2.7 µM.

What about the MIC50 (Toxoplasma gondii [1]) of the same compound?
Its MIC50 is 0.016 µM.

What about the MIC90 (Toxoplasma gondii [1]) of the same compound?
Its MIC90 is 0.125 µM.

And the IC50 (Toxoplasma gondii [9])?
The IC50 was 0.016 µM.

And the IC90 (Toxoplasma gondii [9])?
Its IC90 is 0.125 µM.

Which results are given for `O=C(Nc1ccc2c(c1)OCCO2)c1cc(Cl)ccc1O`?
MIC50 (Toxoplasma gondii [1]): > 1 µM; MIC90 (Toxoplasma gondii [1]): > 1 µM
